{
  "source": "paper PMC10128457",
  "about": "(Pharmaceutical Biology, 2023)",
  "test_system": "H. pylori",
  "experiment": "In vitro assay against Helicobacter pylori, broth micro-well dilution method",
  "type": "cell-based",
  "conditions": "for anti-H. pylori activity (in words): Table 2; for MIC: Helicobacter pylori, read-out: Mean of H. pylori inhibitory % MIC",
  "procedure,_shortened": "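Test compound and clarithromycin (positive control) dissolved in DMSO and tested in 96-well plates at 125–0.24 µg against an H. pylori inoculum suspension. Readout: MTT colour at 620 nm on a microplate reader. MIC is the lowest concentration with no change in MTT colour. MIC90 (90% inhibition) is calculated from dose-response curves. Determinations done three times.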",
  "data": [
    {"smiles": "COc1cc(-c2cc(=O)c3c(O)cc(O)cc3o2)ccc1O", "note": "[Compound 5, chrysoeriol]", "values": [
      {"measurement": "anti-H. pylori activity (in words)", "value": "moderate to low inhibitory activities"}
    ]},
    {"smiles": "C=C[C@@]1(C)C=C2CC[C@@H]3[C@](C)(CCC[C@@]3(C)C(=O)O)[C@H]2CC1", "note": "[Compound 2, pimaric acid]", "values": [
      {"measurement": "anti-H. pylori activity (in words)", "value": "moderate to low inhibitory activities"}
    ]},
    {"smiles": "O=C(O)c1ccc(O)cc1", "note": "[Compound 10, p-hydroxybenzoic acid]", "values": [
      {"measurement": "MIC", "value": 0.48, "unit": "µg/mL"}
    ]},
    {"smiles": "O=c1cc(-c2ccc(O)c(O)c2)oc2cc(O)cc(O)c12", "note": "[Compound 7, luteolin]", "values": [
      {"measurement": "anti-H. pylori activity (in words)", "value": "moderate to low inhibitory activities"}
    ]},
    {"smiles": "CC[C@H]1OC(=O)[C@H](C)[C@@H](O[C@H]2C[C@@](C)(OC)[C@@H](O)[C@H](C)O2)[C@H](C)[C@@H](O[C@@H]2O[C@H](C)C[C@H](N(C)C)[C@H]2O)[C@](C)(OC)C[C@@H](C)C(=O)[C@H](C)[C@@H](O)[C@]1(C)O", "note": "[Clarithromycin, clarithromycin, reference compound]", "values": [
      {"measurement": "MIC", "value": 1.95, "unit": "µg/mL"}
    ]},
    {"smiles": "COc1cc([C@H]2OC[C@H]3[C@@H]2CO[C@@H]3c2cc(OC)c(O)c(OC)c2)cc(OC)c1O", "note": "[Compound 4, syringaresinol]", "values": [
      {"measurement": "MIC", "value": 0.98, "unit": "µg/mL"}
    ]},
    {"smiles": "O=c1cc(-c2ccc(O)cc2)oc2cc(O)cc(O)c12", "note": "[Compound 6, apigenin]", "values": [
      {"measurement": "MIC", "value": 1.95, "unit": "µg/mL"}
    ]},
    {"smiles": "COC(=O)c1ccc(O)cc1", "note": "[Compound 9, methylparaben]", "values": [
      {"measurement": "MIC", "value": 1.95, "unit": "µg/mL"}
    ]},
    {"smiles": "COc1ccc(-c2cc(=O)c3c(O)cc(O[C@@H]4O[C@H](CO)[C@@H](O)[C@H](O)[C@H]4O)cc3o2)cc1O", "note": "[Compound 8, diosmetin-7-O-β-D-glucopyranoside]", "values": [
      {"measurement": "MIC", "value": 0.98, "unit": "µg/mL"}
    ]}
  ]
}
